ChEMBL document CHEMBL4265991

Columns and labels:
[1] = compound: COc1ccccc1-c1nnc(SC2=CS(=O)(=O)c3ccccc32)o1; assay: Inhibition of recombinant Cryptococcus neoformans His-tagged IMPDH expressed in Escherichia coli BL21 (DE3) at 0.3 uM assessed as Km for substrate using NAD as fixed substrate at 700 uM and IMP as second substrate with varying concentrations of 25 to 800 uM (reference value: 257.5 +/- 23 microM)
How it was run: (§1)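 Recombinant C. neoformans IMPDH, 100 nM final, reaction started by adding enzyme. NADH production monitored at 340 nm. Inhibitor series ran from 20 to 0.31 µM; MPA tested at 312 to 39 nM. Km and Vmax fitted to the Michaelis–Menten equation; inhibition type taken from shifts in Km and Vmax.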

[2] = substrate: COc1c(C)c2c(c(O)c1C/C=C(\C)CCC(=O)O)C(=O)OC2; details: Cryptococcus neoformans; 0.039 uM
[3] = substrate: COc1c(C)c2c(c(O)c1C/C=C(\C)CCC(=O)O)C(=O)OC2; details: Cryptococcus neoformans; 0.078 uM
[4] = compound: O=S1(=O)C=C(Sc2nnc(-c3ccccc3)o2)c2ccccc21; assay: (§2) Inhibition of recombinant Cryptococcus neoformans His-tagged IMPDH expressed in Escherichia coli BL21 (DE3) at 0.3 uM assessed as Vmax for substrate using IMP as fixed substrate at 500 uM and NAD as second substrate with varying concentrations of 31.25 to 1300 uM (reference value: 1.5 microM/min); how it was run: as §1
[5] = compound: COc1ccccc1-c1nnc(SC2=CS(=O)(=O)c3ccccc32)o1; assay: as §2; how it was run: as §1
[6] = compound: O=S1(=O)C=C(Sc2nnc(-c3ccccc3)o2)c2ccccc21; assay: (§3) Inhibition of recombinant Cryptococcus neoformans His-tagged IMPDH expressed in Escherichia coli BL21 (DE3) at 10 uM assessed as Km for substrate using NAD as fixed substrate at 700 uM and IMP as second substrate with varying concentrations of 25 to 800 uM (reference value: 257.5 +/- 23 microM); how it was run: as §1
[7] = compound: COc1ccccc1-c1nnc(SC2=CS(=O)(=O)c3ccccc32)o1; assay: as §3; how it was run: as §1
[8] = substrate: COc1c(C)c2c(c(O)c1C/C=C(\C)CCC(=O)O)C(=O)OC2; details: Cryptococcus neoformans; 0.156 uM
[9] = substrate: COc1c(C)c2c(c(O)c1C/C=C(\C)CCC(=O)O)C(=O)OC2; details: Cryptococcus neoformans; 0.039 uM; remark: listed apart in the source
[10] = compound: O=S1(=O)C=C(Sc2nnc(-c3ccccc3)o2)c2ccccc21; assay: (§4) Inhibition of recombinant Cryptococcus neoformans His-tagged IMPDH expressed in Escherichia coli BL21 (DE3) at 10 uM assessed as Vmax for substrate using IMP as fixed substrate at 500 uM and NAD as second substrate with varying concentrations of 31.25 to 1300 uM (reference value: 1.5 microM/min); how it was run: as §1
[11] = compound: COc1ccccc1-c1nnc(SC2=CS(=O)(=O)c3ccccc32)o1; assay: as §4; how it was run: as §1
[12] = compound: O=S1(=O)C=C(Sc2nnc(-c3ccccc3)o2)c2ccccc21; assay: (§5) Inhibition of recombinant Cryptococcus neoformans His-tagged IMPDH expressed in Escherichia coli BL21 (DE3) at 10 uM assessed as Vmax for substrate using NAD as fixed substrate at 700 uM and IMP as second substrate with varying concentrations of 25 to 800 uM (reference value: 1.5 microM/min); how it was run: as §1
[13] = compound: COc1ccccc1-c1nnc(SC2=CS(=O)(=O)c3ccccc32)o1; assay: as §5; how it was run: as §1
[14] = compound: O=S1(=O)C=C(Sc2nnc(-c3ccccc3)o2)c2ccccc21; assay: (§6) Inhibition of recombinant Cryptococcus neoformans His-tagged IMPDH expressed in Escherichia coli BL21 (DE3) at 2.5 uM assessed as Kcat for substrate using IMP as fixed substrate at 500 uM and NAD as second substrate with varying concentrations of 31.25 to 1300 uM (reference value: 21.5 /s); how it was run: as §1
[15] = compound: COc1ccccc1-c1nnc(SC2=CS(=O)(=O)c3ccccc32)o1; assay: as §6; how it was run: as §1
[16] = compound: O=S1(=O)C=C(Sc2nnc(-c3ccccc3)o2)c2ccccc21; assay: (§7) Inhibition of recombinant Cryptococcus neoformans His-tagged IMPDH expressed in Escherichia coli BL21 (DE3) at 2.5 uM assessed as Km for substrate using NAD as fixed substrate at 700 uM and IMP as second substrate with varying concentrations of 25 to 800 uM (reference value: 257.5 +/- 23 microM); how it was run: as §1
[17] = compound: COc1ccccc1-c1nnc(SC2=CS(=O)(=O)c3ccccc32)o1; assay: as §7; how it was run: as §1
[18] = substrate: COc1c(C)c2c(c(O)c1C/C=C(\C)CCC(=O)O)C(=O)OC2; details: Cryptococcus neoformans; 0.156 uM; remark: listed apart in the source
[19] = substrate: COc1c(C)c2c(c(O)c1C/C=C(\C)CCC(=O)O)C(=O)OC2; details: Cryptococcus neoformans; 0.078 uM; remark: listed apart in the source
[20] = substrate: COc1c(C)c2c(c(O)c1C/C=C(\C)CCC(=O)O)C(=O)OC2; details: Cryptococcus neoformans; 0.039 uM; remark: listed apart in the source
[21] = compound: O=S1(=O)C=C(Sc2nnc(-c3ccccc3)o2)c2ccccc21; assay: (§8) Inhibition of recombinant Cryptococcus neoformans His-tagged IMPDH expressed in Escherichia coli BL21 (DE3) at 10 uM assessed as Km for substrate using IMP as fixed substrate at 500 uM and NAD as second substrate with varying concentrations of 31.25 to 1300 uM (reference value: 257.5 +/- 23 microM); how it was run: as §1
[22] = compound: COc1ccccc1-c1nnc(SC2=CS(=O)(=O)c3ccccc32)o1; assay: as §8; how it was run: as §1
[23] = compound: O=S1(=O)C=C(Sc2nnc(-c3ccccc3)o2)c2ccccc21; assay: (§9) Inhibition of recombinant Cryptococcus neoformans His-tagged IMPDH expressed in Escherichia coli BL21 (DE3) at 2.5 uM assessed as Vmax for substrate using IMP as fixed substrate at 500 uM and NAD as second substrate with varying concentrations of 31.25 to 1300 uM (reference value: 1.5 microM/min); how it was run: as §1
[24] = compound: COc1ccccc1-c1nnc(SC2=CS(=O)(=O)c3ccccc32)o1; assay: as §9; how it was run: as §1
[25] = compound: O=S1(=O)C=C(Sc2nnc(-c3ccccc3)o2)c2ccccc21; assay: (§10) Inhibition of recombinant Cryptococcus neoformans His-tagged IMPDH expressed in Escherichia coli BL21 (DE3) at 2.5 uM assessed as Kcat for substrate using NAD as fixed substrate at 700 uM and IMP as second substrate with varying concentrations of 25 to 800 uM (reference value: 21.5 /s); how it was run: as §1
[26] = compound: COc1ccccc1-c1nnc(SC2=CS(=O)(=O)c3ccccc32)o1; assay: as §10; how it was run: as §1
[27] = substrate: COc1c(C)c2c(c(O)c1C/C=C(\C)CCC(=O)O)C(=O)OC2; details: Cryptococcus neoformans; 0.039 uM; remark: listed apart in the source

B1: Inosine-5'-monophosphate dehydrogenase (Cryptococcus neoformans var. neoformans serotype D (strain JEC21 /ATCC MYA-565) (Filobasidiella neoformans)), Q5KP44 (protein)
chain: MADTNPNAPPRSDSLLNPADALKYLEEYPRGDGLSLQELMDSRKNGGLTYNDFLVLPGHISFPASDVSLQSRATKNIVLNTPFLSSPMDTVTEDRMAIALALHGGLGIIHHNCSAEEQAAMVRRVKKYENGFITDPLCLGPDATVGDVLEIKAKFGFCGVPITETGAPNSKLLGIVTGRDVQFQDAETPIKSVMTTEVVTGSSPITLEKANSLLRETKKGKLPIVDSNGHLVSLVARSDLLKNQNYPYASKVPESKQLYCGAAIGTRPGDKDRLKLLAEAGLDVVVLDSSQGDSVYQIEFIKWIKQTYPKIEIIAGNVVTREQAAQLIAAGADGLRIGMGSGSICITQEVMAVGRPQGTAVYAVAEFASRFGIPCIADGGIGNIGHIAKALALGASAVMMGGLLAGTTESPGEYFYHEGKRVKVYRGMGSIEAMEHTQRGSASGKRSILNLDNAATARYFSEADAVKVAQGVSGDVADKGSINKFVPYLFTGLQHSFQDAGVKSVSELHSCARSGSLRFELRTASAQLEGGVHGLNSYTKRLFA
Km [1]: 93 µM
kcat [2]: 0.9 s⁻¹
Km [3]: 137 µM
Vmax [4]: 1.5 µM/min
Vmax [5]: 1.5 µM/min
Km [6]: 316 µM
Km [7]: 258 µM
kcat [8]: 0.3 s⁻¹
Vmax [9]: 0.9 µM/min
Vmax [10]: 1 µM/min
Vmax [11]: 1 µM/min
Vmax [12]: 0.6 µM/min
Vmax [13]: 0.7 µM/min
kcat [14]: 1.3 s⁻¹
kcat [15]: 1.5 s⁻¹
Km [16]: 187 µM
Km [17]: 165 µM
Vmax [18]: 0.3 µM/min
Km [19]: 53 µM
Km [20]: 200 µM
Km [21]: 386 µM
Km [22]: 355 µM
Vmax [23]: 1.3 µM/min
Vmax [24]: 1.5 µM/min
kcat [25]: 0.9 s⁻¹
kcat [26]: 1 s⁻¹
Km [27]: 64 µM
